These results are taken from ChEMBL document CHEMBL5136970, “Influence of ring size in conformationally restricted ring I analogs of paromomycin on antiribosomal and antibacterial activity” (RSC Med Chem, 2021).

Assay [1] can be described thus: Inhibition of human mitochondrial ribosome Mit 13 hybridized with Mycobacterium smegmatis ribosome assessed as inhibition of translation activity using Firefly luciferase mRNA reporter based luminescence analysis. The gist of the method:
(§1)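 Cell-free ribosomal translation assay. IC50 reported in μM ± STD, determined in duplicate or more, with fewer replicates for a few compounds where material was limited.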

Assay [2] deals with Enterobacter cloacae. The assay can be described thus: Antibacterial activity against Enterobacter cloacae AG290. In kind it is functional.
The subject of assay [3] is Staphylococcus aureus. The assay can be described thus: Antibacterial activity against methicillin-resistant Staphylococcus aureus AG038. It is filed as functional.
The subject of assay [4] is Pseudomonas aeruginosa. Put plainly: Antibacterial activity against Pseudomonas aeruginosa AG031. It is filed as functional.
The target in assay [5] is Bacterial 70S ribosome. Put plainly: Inhibition of Mycobacterium smegmatis wild type ribosomes assessed as inhibition of translation activity using Firefly luciferase mRNA reporter based luminescence analysis. In kind it is subcellular, Mycolicibacterium smegmatis. The gist of the method: (§2)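 Cell-free ribosomal translation inhibition with IC50 reported in μM. Values were determined in duplicate or more, except for a few compounds in the mitochondrial hybrid assays, where limited material allowed fewer runs.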

The nature of assay [6]: Selectivity ratio of IC50 for inhibition of human mitochondrial ribosome Mit 13 A1555G mutant hybridized with Mycobacterium smegmatis ribosomes to IC50 for inhibition of Mycobacterium smegmatis wild type ribosomes.
In assay [7] the test system is Klebsiella pneumoniae. Put plainly: Antibacterial activity against Klebsiella pneumoniae AG215. It is filed as functional.
The subject of assay [8] is Escherichia coli. The assay can be described thus: Antibacterial activity against Escherichia coli AG001. In kind it is functional.
Assay [9] deals with Acinetobacter baumannii. Put plainly: Antibacterial activity against Acinetobacter baumannii AG225. In kind it is functional.
Assay [10] in a line: Inhibition of human mitochondrial ribosome Mit 13 A1555G mutant hybridized with Mycobacterium smegmatis ribosome assessed as inhibition of translation activity using Firefly luciferase mRNA reporter based luminescence analysis. The gist of the method:
as §2

Assay [11] can be described thus: Selectivity ratio of IC50 for inhibition of human mitochondrial ribosome Mit 13 hybridized with Mycobacterium smegmatis ribosome to IC50 for inhibition of Mycobacterium smegmatis wild type ribosomes.
Assay [12] can be described thus: Inhibition of human cytoplasmic ribosome Cyt 14 hybridized with Mycobacterium smegmatis ribosome assessed as inhibition of translation activity using Firefly luciferase mRNA reporter based luminescence analysis. The gist of the method:
as §1

Assay [13] in a line: Selectivity ratio of IC50 for inhibition of human cytoplasmic ribosome Cyt 14 hybridized with Mycobacterium smegmatis ribosomes to IC50 for inhibition of Mycobacterium smegmatis wild type ribosomes.

SMILES strings stand for the structures. ≈ marks a conversion by molar mass, not a printed value. Where only a bound is given, the exact number is not on record here.

For the compound `NC[C@@H]1O[C@H](O[C@H]2[C@@H](O)[C@H](O[C@@H]3[C@@H](O)[C@H](N)C[C@H](N)[C@H]3O[C@H]3O[C@H]4[C@@H](OCCC[C@H]4O)[C@H](O)[C@H]3N)O[C@@H]2CO)[C@H](N)[C@@H](O)[C@@H]1O`, the 50% inhibitory concentration (IC50) – broadly, the concentration needed to halve the response being measured – in [1] worked out at 514 µM; in assay [5] it was 1.5 µM; in assay [10] it was 545 µM. For the same compound, the MIC (commonly the lowest concentration found to suppress growth) is 32 µg/mL (≈ 48.8 µM) in [2]; 32 µg/mL (≈ 48.8 µM) in assay [3]; above 128 µg/mL in assay [4]; 32 µg/mL (≈ 48.8 µM) in assay [7]; 64 µg/mL (≈ 97.6 µM) in assay [8]; 32 µg/mL (≈ 48.8 µM) in assay [9]. Further, the Ratio IC50 came out at 363 in assay [6] and 342 in assay [11].

As for `C[C@@H]1C[C@H](O)[C@H]2O[C@H](O[C@H]3[C@H](O[C@@H]4O[C@H](CO)[C@@H](O[C@H]5O[C@@H](CN)[C@@H](O)[C@H](O)[C@H]5N)[C@H]4O)[C@@H](O)[C@H](N)C[C@@H]3N)[C@H](N)[C@@H](O)[C@@H]2O1`, the concentration for half-maximal inhibition (IC50) was 250 µM in [1], 0.063 µM in assay [5], 20 µM in assay [10] and 34 µM in assay [12]. For the same compound, the MIC in assay [2] is 2 µg/mL (≈ 3.05 µM); in assay [3], 4 µg/mL (≈ 6.1 µM); in assay [4], 32 µg/mL (≈ 48.8 µM); in [7], 2 µg/mL (≈ 3.05 µM); in assay [8], 4 µg/mL (≈ 6.1 µM); in assay [9] it was 4 µg/mL (≈ 6.1 µM). Moreover, the figures for the Ratio IC50 in assay [6], in assay [11] and in assay [13] were 317, 3970 and 540, respectively.

`NC[C@@H]1O[C@H](O[C@H]2[C@@H](O)[C@H](O[C@@H]3[C@@H](O)[C@H](N)C[C@H](N)[C@H]3O[C@H]3O[C@H]4[C@@H](OCC[C@H]4O)[C@H](O)[C@H]3N)O[C@@H]2CO)[C@H](N)[C@@H](O)[C@@H]1O`: the IC50 in assay [1] was determined as 554 µM; in [5], 3.3 µM; in assay [10], 602 µM; in [12], 557 µM. The minimal inhibitory concentration (MIC) in [2] was 64 µg/mL (≈ 99.7 µM); in assay [3] it was 32 µg/mL (≈ 49.9 µM); in assay [4], above 128 µg/mL; in assay [7], 64 µg/mL (≈ 99.7 µM); in [8], 128 µg/mL (≈ 199 µM); in assay [9], 64 µg/mL (≈ 99.7 µM). Also, the results for the Ratio IC50 in assay [6], in assay [11] and in assay [13] were 182, 168 and 169, respectively.

For `C[C@@H]1C[C@@H](O)[C@H]2O[C@H](O[C@H]3[C@H](O[C@@H]4O[C@H](CO)[C@@H](O[C@H]5O[C@@H](CN)[C@@H](O)[C@H](O)[C@H]5N)[C@H]4O)[C@@H](O)[C@H](N)C[C@@H]3N)[C@H](N)[C@@H](O)[C@@H]2O1`, the IC50 amounted to 372 µM in assay [1], 0.89 µM in assay [5], 327 µM in [10] and 266 µM in assay [12]. In addition, the MIC in assay [2] was 32 µg/mL (≈ 48.8 µM); in assay [3], 32 µg/mL (≈ 48.8 µM); in assay [4] it was above 128 µg/mL; in assay [7], 16 µg/mL (≈ 24.4 µM); in assay [8] it was 32 µg/mL (≈ 48.8 µM); in assay [9], 32 µg/mL (≈ 48.8 µM). Besides, the results for the Ratio IC50 in assay [6], in [11] and in assay [13] were 367, 418 and 299, respectively.

In the case of `NC[C@@H]1O[C@H](O[C@H]2[C@@H](O)[C@H](O[C@@H]3[C@@H](O)[C@H](N)C[C@H](N)[C@H]3O[C@H]3O[C@H]4[C@@H](OCCC[C@@H]4O)[C@H](O)[C@H]3N)O[C@@H]2CO)[C@H](N)[C@@H](O)[C@@H]1O`, the 50% inhibitory concentration (IC50) in assay [1] was found to be 243 µM; in [5], 0.071 µM; in [10], 42 µM; in assay [12], 56 µM. The MIC amounted to 2 µg/mL (≈ 3.05 µM) in [2]; 2 µg/mL (≈ 3.05 µM) in assay [3]; 64 µg/mL (≈ 97.6 µM) in [4]; 2 µg/mL (≈ 3.05 µM) in [7]; 4 µg/mL (≈ 6.1 µM) in [8]; 4 µg/mL (≈ 6.1 µM) in assay [9]. Moreover, the results for the Ratio IC50 in [6], in assay [11] and in assay [13] were 592, 3420 and 789, respectively.

On to `NC[C@@H]1O[C@H](O[C@H]2[C@@H](O)[C@H](O[C@@H]3[C@@H](O)[C@H](N)C[C@H](N)[C@H]3O[C@H]3O[C@H]4[C@@H](OC[C@H]4O)[C@H](O)[C@H]3N)O[C@@H]2CO)[C@H](N)[C@@H](O)[C@@H]1O`, for which the 50% inhibitory concentration (IC50) in assay [1] stood at 131 µM; in assay [5], 0.2 µM; in [10] it was 117 µM; in assay [12], 276 µM. Besides, the MIC in assay [2] is 8 µg/mL (≈ 12.7 µM); in assay [3] it was 8 µg/mL (≈ 12.7 µM); in assay [4], above 64 µg/mL; in assay [7], 4 µg/mL (≈ 6.37 µM); in assay [8] it was 16 µg/mL (≈ 25.5 µM); in assay [9] it was 8 µg/mL (≈ 12.7 µM). Moreover, the Ratio IC50 stood at 585 in assay [6], 655 in assay [11] and 1380 in assay [13].

As for `NC[C@@H]1O[C@H](O[C@H]2[C@@H](O)[C@H](O[C@@H]3[C@@H](O)[C@H](N)C[C@H](N)[C@H]3O[C@H]3O[C@H]4[C@@H](OCC[C@@H]4O)[C@H](O)[C@H]3N)O[C@@H]2CO)[C@H](N)[C@@H](O)[C@@H]1O`, the IC50 in assay [1] came to 231 µM; in [5] it was 0.12 µM; in assay [10], 132 µM; in [12], 120 µM. In addition, the MIC in assay [2] is 4 µg/mL (≈ 6.23 µM); in [3], 2 µg/mL (≈ 3.12 µM); in [4], above 128 µg/mL; in assay [7] it was 4 µg/mL (≈ 6.23 µM); in assay [8], 8 µg/mL (≈ 12.5 µM); in assay [9], 8 µg/mL (≈ 12.5 µM). Besides, the Ratio IC50 is 1100 in assay [6], 1920 in assay [11] and 1000 in assay [13].

Regarding `NC[C@@H]1O[C@H](O[C@H]2[C@@H](O)[C@H](O[C@@H]3[C@@H](O)[C@H](N)C[C@H](N)[C@H]3O[C@H]3O[C@H](CO)[C@@H](O)[C@H](O)[C@H]3N)O[C@@H]2CO)[C@H](N)[C@@H](O)[C@@H]1O` [PAROMOMYCIN], the IC50 was found to be 131 µM in assay [1], 0.033 µM in assay [5], 12 µM in assay [10] and 37 µM in assay [12]. Further, the minimum inhibitory concentration (MIC) in [2] was 2 µg/mL (≈ 3.25 µM); in assay [3], 2 µg/mL (≈ 3.25 µM); in assay [4], above 128 µg/mL; in [7] it was 1 µg/mL (≈ 1.62 µM); in assay [8] it was 2 µg/mL (≈ 3.25 µM); in assay [9] it was 2 µg/mL (≈ 3.25 µM). The Ratio IC50 in assay [6] is 364; in assay [11] it was 3970; in [13], 1120.

Turning to `NC[C@@H]1O[C@H](O[C@H]2[C@@H](O)[C@H](O[C@@H]3[C@@H](O)[C@H](N)C[C@H](N)[C@H]3O[C@H]3O[C@H]4[C@@H](OC[C@@H]4O)[C@H](O)[C@H]3N)O[C@@H]2CO)[C@H](N)[C@@H](O)[C@@H]1O`, the half-inhibitory concentration (IC50) in [1] is 151 µM; in assay [5], 0.13 µM; in assay [12] it was 40 µM. In addition, the minimum inhibitory concentration (MIC) in assay [2] was 32 µg/mL (≈ 51 µM); in [3] it was 16 µg/mL (≈ 25.5 µM); in assay [4], above 128 µg/mL; in assay [7], 16 µg/mL (≈ 25.5 µM); in assay [8] it was 32 µg/mL (≈ 51 µM); in assay [9], 32 µg/mL (≈ 51 µM). Also, the results for the Ratio IC50 in [11] and in assay [13] were 943 and 250, respectively.
